High-throughput results from PubChem.
KCNK3 inh: human KCNK3 channel inhibitors, primary screen, CHO cells, FluxOR thallium flux, B-score; Potassium channel subfamily K member 3 (Homo sapiens), O14649; FluxOR fluorescence; active compounds read low; B-score at 10 µM; hit rate 0.84% among 340,000;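 active = B-score under library mean minus 4 SD, starting fluorescence ratio at most library mean plus 5 SD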;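 note: more negative B-score means stronger inhibition of thallium flux through KCNK3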
Target sequence (O14649 whole entry, looked up): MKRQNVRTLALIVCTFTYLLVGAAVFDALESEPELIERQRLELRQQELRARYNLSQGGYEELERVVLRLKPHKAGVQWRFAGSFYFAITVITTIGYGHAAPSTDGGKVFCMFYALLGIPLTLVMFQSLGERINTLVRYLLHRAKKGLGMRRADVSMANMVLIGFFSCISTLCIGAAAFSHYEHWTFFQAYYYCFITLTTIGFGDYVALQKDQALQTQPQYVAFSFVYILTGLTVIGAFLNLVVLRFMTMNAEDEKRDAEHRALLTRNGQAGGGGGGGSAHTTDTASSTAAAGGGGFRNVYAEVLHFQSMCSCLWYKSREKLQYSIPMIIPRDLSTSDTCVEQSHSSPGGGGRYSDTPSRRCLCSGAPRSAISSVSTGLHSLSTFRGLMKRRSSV
KCNK9 block: KCNK9 potassium channel inhibitors, primary screen, HEK293 cells, thallium flux; B-score at 10 µM; hit rate 1.2% among 310,000; FluxOR thallium flux fluorescence; active compounds read low;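 active = ratio B-score over 3 SD below the library mean, with starting fluorescence within 5 SD of its mean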;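 note: negative B-score means less thallium flux so channel inhibition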
Kir21 inh: inhibitors of mouse Kir2.1 inward-rectifier potassium channel | B-score at 10 µM | hit rate 0.85% among 310,000 | HEK293-Kir2.1, FluxOR thallium flux fluorescence; active compounds read low | AID 1672, 2009;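 active = fluorescence ratio B-score at or below minus 3 SD of library scores, with starting-brightness B-score within 2 SD, cut at about -4.2 in these data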;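 note: channel flux triggered by added potassium and thallium sulfate stimulus; B-score of peak minus minimum fluorescence over baseline after thallium stimulus; more negative B-score means stronger Kir2.1 block with less thallium influx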
hERG protect: hERG rescue from dofetilide block, primary screen, cell-based, CHO-hERG, FluxOR thallium flux, dofetilide IC70; Voltage-gated inwardly rectifying potassium channel KCNH2 (Homo sapiens), Q12809; dofetilide IC70 present; activation (rescue from dofetilide block), less the hit threshold, % at 10 µM; hit rate 0.51% among 310,000; AID 1511, 2009;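 active = activation above the mean of controls blocked by dofetilide plus 5 SD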;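 note: thallium influx through hERG after potassium depolarization seen as dye fluorescence rise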
KCNQ1 inh: inhibitors of human KCNQ1 channel, primary screen, cell-based, thallium flux, high-throughput; Potassium voltage-gated channel subfamily KQT member 1 (Homo sapiens), P51787; CHO-K1 KCNQ1, FluxOR thallium flux fluorescence; active compounds read high; B-score at 10 µM; hit rate 1.3% among 310,000;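 active = compounds whose thallium flux B-score, printed positive for inhibition, exceeds three library SD while starting fluorescence stays within three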;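 note: channel opened by potassium depolarization with thallium stimulus after 20 min compound exposure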
KCNQ1 act: potentiators or activators of KCNQ1 channel, primary screen, cell-based, thallium flux, high-throughput | Potassium voltage-gated channel subfamily KQT member 1 (Homo sapiens), P51787 | CHO-K1 KCNQ1, thallium flux FluxOR fluorescence; active compounds read high | B-score at 10 µM | hit rate 0.35% among 310,000;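 active = fluorescence ratio B-score, a plate-corrected score, at least three library SD, with initial intensity B-score within 5 SD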
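System: Stable KCNQ1 CHO-K1 line | Incubation: 90 min dye loading and 20 min compound exposure, both at room temperature | Measure: Ratio B score | Medium: Assay buffer for compound exposure, DMSO matched across wells | Compound dosing: Single-concentration screen | Probe or stimulus: K+/Tl+ depolarizing stimulus | Measured by: Kinetic FluxOR fluorescence, 10 s baseline plus 110 s post-stimulus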
* = called active by the depositor; i = inactive; nt = no result given. Compounds with a hit are over-represented: about 3.8% of the library has one in this group of screens.

SMILES	KCNK3 inh	KCNK9 block	Kir21 inh	hERG protect	KCNQ1 inh	KCNQ1 act
CCOC(=O)c1c(-c2ccccc2)oc2ccc(O)c(CN3CCN(C)CC3)c12	i	i	-9.27*	-7.5	i	i
COC(=O)c1ccc(CN2CCN(CCc3ccccc3)C(CCO)C2)cc1 (configuration not stated)	i	i	-0.15	-15.4	i	i
Cc1ccc(NC(=O)c2cccc(OCc3c(C)noc3C)c2)c(C)c1	i	i	0.03	-10.7	i	i
CC1=NN(c2ccccc2)C(=O)/C1=C/c1c(O)n(-c2ccc(F)c(Cl)c2)[nH]c1=O	nt	i	-2.42	-27.0	i	12*
O=C(/C(=C/O)N=Nc1ccccc1)c1ccncc1	i	-7.59*	-1.35	-7.8	i	i
COc1ccc(-c2nc3ccccc3nc2-c2ccccc2)cc1	i	i	1.69	-5.2	i	i
O=C(NC(=S)Nc1ccccc1Br)c1ccco1	i	i	0.57	2.9	i	9*
COc1ccccc1N1CCN(/N=C/c2cc(Br)ccc2F)CC1	i	i	0.01	-2.8	9*	i
CCN(c1ccccc1)S(=O)(=O)c1ccc(C(=O)NCc2ccco2)cc1	i	nt	nt	nt	nt	nt
CC(=O)N1CCN(c2ccc(Oc3ccc([N+](=O)[O-])c(C(F)(F)F)c3)cc2)CC1	i	i	-1.2	-11.9	11*	i
Cc1ccc(NC(=S)NC(=O)C2CCCC2)c(Br)c1	i	nt	nt	nt	nt	nt
Cc1ccc(Cn2c(C3CCCN3c3nc(-c4cc(Cl)c(N)c(Cl)c4)cs3)nc3cc(Cl)c(Cl)cc32)cc1 (configuration not stated)	i	i	1.72	-3.2	i	i
COc1cc2c(cc1NC(=S)Nc1cccc(C(F)(F)F)c1)oc1ccccc12	i	i	1.16	-21.4	7*	i
O=[N+]([O-])c1cc(Br)c(O)c(C=Nc2ccc(N3CCOCC3)cc2)c1	i	i	1.81	-13.8	11*	i
CN(Cc1ccc(C#CCCO)cc1)CC1CCCN(CCc2ccc(Cl)cc2)C1 (configuration not stated)	i	i	-9.39*	-10.3	i	i
O=C(Nc1ccccc1C(=O)O)c1cccc(NC(=O)c2ccco2)c1	i	i	-0.05	5.3*	i	i
Nc1ccccc1Sc1c[nH]c2ccccc12	i	i	2.21	-6.0	i	i
Cc1ccccc1NC(=O)CN1C(=O)NC2(CCCCCCC2)C1=O	i	nt	nt	nt	nt	nt
COc1ccccc1NC(=O)Nc1ccc2c(c1)nc(C)n2C	i	i	0.01	-6.3	i	i
COc1ccc(CCNC(=O)C(C)c2ccc([N+](=O)[O-])cc2)cc1 (configuration not stated)	i	i	-4.55*	-5.7	i	i
COc1ccc(NC(=O)CN(C)C(=O)c2cc(-c3ccc(Cl)cc3)nc3ccccc23)cc1	i	i	1.4	-30.4	7*	i
CCn1nnc2cc(C(=O)Nc3cc(S(C)(=O)=O)ccc3Cl)ccc21	i	i	-1.29	-13.1	i	10*
CCN1/C(=C\C=C(C(C)=O)C(C)=O)Sc2ccccc21	i	i	-7.31	-22.4	8*	i
Cc1ccc(OCC(=O)N2CCCCCCC2)cc1	i	i	0.41	-2.1	i	i
CCOc1cc(/C=C2/C(=O)ON=C2C)cc(Br)c1O	i	i	-1.88	-13.1	9*	i
SMILES	KCNK3 inh	KCNK9 block	Kir21 inh	hERG protect	KCNQ1 inh	KCNQ1 act
COC(=O)C1=C(C)N(Cc2ccccc2)C(=NCc2cccc(Cl)c2)N[C@H]1c1ccccc1	i	nt	nt	nt	nt	nt
CN(c1ccccc1)S(=O)(=O)c1ccc(C(=O)N2CCc3ccccc3C2)cc1	i	i	2.19	-3.1	i	i
CC(C)(C)c1ccc(-c2cc(C(=O)NNC(=O)Nc3ccccc3)c3ccccc3n2)cc1	-10.2*	i	0.62	-5.5	i	i
O=[N+]([O-])/C=C/c1cn(Cc2ccc(Cl)cc2)c2ccccc12	i	i	-5.67*	-11.9	i	i
O=c1c(-c2cccc([N+](=O)[O-])c2)[n+]([O-])c2ccccc2n1O	i	i	0.43	-9.5	i	i
Cc1ccc(N(CC(=O)NCc2ccccc2)C(=O)CCC(=O)Nc2ccccn2)cc1C	i	i	-0.59	-9.2	i	i
COc1ccc(-n2c(Cc3cccn3C)nnc2SCC(=O)Nc2cccc(NC(C)=O)c2)cc1	i	i	0.92	-12.3	i	i
CC(C)C(NC(=O)CSCc1ccc([N+](=O)[O-])cc1)C(C)C	i	i	-4.46*	-8.7	i	i
CCN(CC)CCCN(C(=O)c1ccco1)c1nc(-c2ccc(Cl)cc2)cs1	i	i	-6.16*	-18.8	i	i
CC(Sc1nnc2ccccn12)C(=O)Nc1ccc(Cl)cn1 (configuration not stated)	i	i	0.01	-3.6	i	i
CC(C)Oc1ccc(C(CC(=O)NCc2ccco2)c2ccccc2)cc1 (configuration not stated)	i	-7.18*	0.09	-10.8	i	i
Cn1c(C(=O)N[C@@H](C(=O)O)c2ccccc2)cc2cc(F)ccc21	i	i	1.1	-4.8	i	i
CCOc1ccc(CN2CCN(CC(O)Cn3c4ccccc4c4ccccc43)CC2)cc1 (configuration not stated)	i	i	-1.25	-17.6	i	i
O=c1ccccn1CCOc1ccccc1Cl	i	i	-0.05	5.3*	i	i
CC(C)(C)Nc1c2ccccc2nc2ccccc12	i	i	-4.52*	-8.0	i	i
Cc1onc(-c2ccccc2)c1C(=O)NNC(=S)NC(=O)c1ccc(Br)cc1	i	i	1.77	-16.1	i	34*
COc1ccc(-c2csc(NC(=S)NC(=O)c3ccco3)n2)cc1Br	i	i	-0.17	11.4*	i	i
Cc1cc(C)c(S(=O)(=O)c2ccccc2)c(OC(=O)c2c(Cl)cccc2Cl)n1	i	-7.16*	-0.21	-6.9	i	i
O=C(Nc1nccs1)c1cn(-c2ccccc2)nc1-c1ccccc1	i	i	1.72	-3.3	i	i
COc1ccc(CC(=O)NCc2nn(-c3ccccc3)nc2C)cc1OC	i	i	1.49	-4.8	i	i
